# Screening data (PubChem)
# ABCB6 inh MLPCN: inhibitors of human ABC transporter ABCB6. Q9NP58. K562-ABCB6 porphyrin accumulation, flow cytometry, 1 h; hits give low values. fluorescence ratio to DMSO, % at 10 µM. 360,000 tested, 0.19% active. AID 602162;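 active = fluorescence ratio to DMSO below 75%, the collection mean minus 3 SD; inconclusive = too few cells collected in the well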;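 also: signal is porphyrin accumulated inside mitochondria; 100% equals median channel fluorescence of DMSO control wells; lower ratio means ABCB6 inhibition with less porphyrin fluorescence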
# Target sequence (Q9NP58 whole entry, looked up): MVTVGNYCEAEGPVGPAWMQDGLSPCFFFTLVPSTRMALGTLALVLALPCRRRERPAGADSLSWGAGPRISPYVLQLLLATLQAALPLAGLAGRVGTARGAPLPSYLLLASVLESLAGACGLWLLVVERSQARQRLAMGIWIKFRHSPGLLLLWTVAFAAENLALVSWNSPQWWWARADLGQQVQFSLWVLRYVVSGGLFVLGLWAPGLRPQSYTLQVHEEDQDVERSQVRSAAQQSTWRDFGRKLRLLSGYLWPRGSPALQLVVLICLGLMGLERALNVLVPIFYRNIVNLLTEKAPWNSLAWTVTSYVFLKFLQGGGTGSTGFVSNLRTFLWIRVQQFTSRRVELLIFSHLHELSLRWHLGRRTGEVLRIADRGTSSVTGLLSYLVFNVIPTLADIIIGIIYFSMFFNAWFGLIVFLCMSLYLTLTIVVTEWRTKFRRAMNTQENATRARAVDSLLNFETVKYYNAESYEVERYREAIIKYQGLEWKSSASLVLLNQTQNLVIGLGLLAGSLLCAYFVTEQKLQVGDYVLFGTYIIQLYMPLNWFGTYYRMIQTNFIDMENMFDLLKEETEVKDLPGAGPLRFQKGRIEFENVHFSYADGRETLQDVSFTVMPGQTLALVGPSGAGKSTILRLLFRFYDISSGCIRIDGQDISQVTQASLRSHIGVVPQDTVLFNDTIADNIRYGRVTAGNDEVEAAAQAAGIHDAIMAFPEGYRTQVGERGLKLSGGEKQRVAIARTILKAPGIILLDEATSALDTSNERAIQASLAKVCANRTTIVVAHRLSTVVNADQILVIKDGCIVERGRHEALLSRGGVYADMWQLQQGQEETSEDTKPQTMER
# Myeloid diff MLP: compounds promoting myeloid differentiation; calls only at 10 µM; ER-HoxA9 myeloid progenitors, lysozyme-GFP differentiation, flow cytometry; AID 624256; 360,000 tested, 1% active;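 active = normalized GFP-positive differentiation at or above the plate's own cutoff, the solvent-only control mean plus 3 SD; inconclusive = no clear call, values can overlap the other calls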;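 also: cells exposed to compound for four days before flow analysis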
# XiGFP reactiv: activators of X-chromosome reactivation in mouse fibroblasts; XiGFP mouse fibroblasts, % GFP-positive cells imaging, 3 d; cells co-treated with 5-aza-dC sensitizer; scaled so ellipticine positive control = 100%; activation, % at 7.58 µM; 360,000 tested, 0.055% active; AID 743238;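 active = mean normalized replicate activation at least 10% and every replicate at or above 10%; inconclusive = only one of the two criteria met; inactive = mean below 10% and not all replicates reach 10%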;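 also: 0% = median of on-plate neutral control wells and 100% = ellipticine 6 µM median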
#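 Assay system – SV40-immortalized XiGFP fibroblast cells, line 68-5-11 · Buffer or medium – DMEM supplemented with 5-aza-dC as sensitizing agent · Dosing – one concentration, pinned · Benchmarks – positive control ellipticine, 6 µM final · Times – 3 days compound exposure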
# An asterisk follows results filed as active; i = inactive; ? = inconclusive; nt = not tested or not shown; + = active, no number. Shown is part of a subset that was picked to be rich in hits.
SMILES,ABCB6 inh MLPCN,Myeloid diff MLP,XiGFP reactiv
CC(=O)Oc1cccc(N2C(=O)c3cccc4c([N+](=O)[O-])ccc(c34)C2=O)c1,169,?,13*
CNC[C@H]1Oc2ccc(NC(=O)Nc3ccc(OC)cc3)cc2C(=O)N([C@@H](C)CO)C[C@@H]1C,nt,nt,1
O=S(=O)(N[C@H]1CC[C@H](CCn2cc(-c3cccnc3)nn2)O[C@@H]1CO)c1ccc(F)cc1,nt,nt,0
COCC(=O)N1CCC2(CC1)CN(C(=O)Nc1ccccc1F)[C@H](CO)c1c2c2ccc(OC)cc2n1C,nt,nt,0
CC1(C)Cc2ccccc2C2CC(O)C(=O)N21 (stereo not given),119,+,nt
CC(=O)N(C)C[C@H]1[C@@H](c2ccc(-c3cccnc3)cc2)[C@@H](CO)N1C(=O)C1CC1,nt,nt,0
Cc1nc(N2CCN(C(=O)c3ccco3)CC2)c2c3c(sc2n1)CCCC3,102,?,nt
COc1ccc2c3c(n(C)c2c1)[C@@H](CO)N(CC1CC1)CC31CCN(C(=O)c2ccccc2)CC1,nt,nt,0
O=C(CN1CCOCC1)NCC[C@@H]1CC[C@@H](NC(=O)c2ccccc2F)[C@H](CO)O1,nt,nt,0
Cn1nc(-c2ccccc2)c(CSc2ccccc2Cl)c1Cl,427,+,nt
Nc1ccc(Sc2nnnn2-c2ccccc2)c(Cl)c1,98,i,nt
CC(C)COC(=O)C(C#N)c1nc2ccccc2nc1N1CCN(Cc2ccc3c(c2)OCO3)CC1 (stereo not given),89,i,nt
CC[N+](CC)(CC#Cc1ccccc1)CC#Cc1ccccc1,98,?,0
CO[C@H]1CN(C)C(=O)c2ccc(NC(=O)Nc3ccccc3F)cc2OC[C@@H](C)N(C)C[C@@H]1C,nt,nt,0
Cc1c2cc(O)c(=O)cc-2oc2cc(O)c(O)cc12,135,+,nt
CN(C)c1ccc(C=Cc2cnccn2)cc1,97,i,0
C[C@@H]1CCCCO[C@H](CN(C)Cc2ccc3c(c2)OCO3)[C@@H](C)CN([C@@H](C)CO)C(=O)c2cc(N(C)C)ccc2O1,nt,nt,0
O=C(NCc1nnnn1-c1ccc(F)cc1)c1ccc2ccccc2c1,98,i,0
O=C(Nc1ccc(F)cc1)Nc1ccc2c(c1)[C@H]1C[C@@H](CC(=O)N3CCOCC3)O[C@@H](CO)[C@H]1O2,nt,nt,0
Cc1csc(SCc2nnc(-c3ccc(Cl)cc3)o2)n1,95,i,nt
COCCn1c(SCC(=O)c2c[nH]c3ccccc23)nnc1-c1ccncc1,102,i,nt
CC[n+]1c(C=C2C=C(C)OC(C)=C2)sc2ccccc21,723,nt,57*
CC(=O)N1CCN(CC(=O)Nc2ccc(C)c(S(=O)(=O)N(C)C)c2)CC1,102,i,0
O=C(C[C@H]1C[C@H]2c3cc(NC(=O)C4CCOCC4)ccc3O[C@H]2[C@@H](CO)O1)NCc1cc(F)ccc1F,nt,nt,0
CCc1nc(N)nc(N)c1-c1ccc(Cl)cc1,95,+,0
SMILES,ABCB6 inh MLPCN,Myeloid diff MLP,XiGFP reactiv
O=S(N1CCc2ccccc21)C12CC3CC(CC(C3)C1)C2 (stereo not given),110,+,0
COc1cccc(/C=C2\C(=O)C(=O)c3ccccc32)c1,108,+,nt
O=c1[nH]c(=O)n([C@H]2C[C@H](O)[C@@H](CO)O2)cc1I,90,i,0
O=C(CSc1nnc(-c2ccc(F)cc2)o1)N1CCN(C(=O)c2ccco2)CC1,89,?,nt
CCOC(=O)c1ccc(NC(=O)CN(C)S(=O)(=O)c2ccc(OC)cc2)cc1,104,+,nt
CCCc1nc2ccc(NC(C)=O)cc2c(=O)n1Cc1cccc(Cl)c1,103,i,0
COc1ccc(S(=O)(=O)NC2CC2)cc1Br,94,+,0
COc1ccc(NC(=O)N(C)C[C@H]2Oc3ccc(NC(=O)CCN4CCOCC4)cc3C(=O)N([C@@H](C)CO)C[C@@H]2C)cc1,nt,nt,0
COc1ccc(OC)c(NC(=O)CSc2ncnc3c2cnn3-c2ccccc2Cl)c1,994,+,nt
CN(C)CC(=O)N1CCCCN2[C@@H](CO)[C@@H](c3ccc(/C=C/c4ccccc4)cc3)[C@@H]2C1,nt,nt,0
O=C(CN1CCN(c2ccc(F)cc2)CC1)c1ccc(O)cc1O,82,+,0
CN1/C(=C\C(=O)c2cccc(S(=O)(=O)N3CCCCC3)c2)C(C)(C)c2ccccc21,99,i,0
O=C(c1ccc(Cl)c([N+](=O)[O-])c1)N(Cc1ccco1)C1CCS(=O)(=O)C1 (stereo not given),101,+,0
O=C(CN1CCOCC1)N[C@H]1CC[C@H](CCNC(=O)C2CCC2)O[C@H]1CO,nt,nt,0
O=C(N[C@H]1CC[C@H](CCNS(=O)(=O)Cc2ccccc2)O[C@@H]1CO)c1cnccn1,nt,nt,0
CC1=Nc2cccc3cccc(c23)N1,99,+,nt
N#Cc1ccc(-c2ccc([C@H]3[C@@H](CO)N4C(=O)CN(C(=O)C5CCC5)C[C@@H]34)cc2)cc1,nt,nt,0
C[C@@H]1CN([C@H](C)CO)C(=O)c2cc(NS(=O)(=O)c3cn(C)cn3)ccc2O[C@H]1CN(C)Cc1ccc(C(=O)Nc2ccccc2N)cc1,nt,nt,0
COc1cccc(S(=O)(=O)N(C)C[C@@H]2OCc3ccccc3-c3ccccc3C(=O)N([C@H](C)CO)C[C@@H]2C)c1,nt,nt,-1
CC(C)CCC(O)(CCC(C)C)C(=O)NNc1ccccc1,99,+,1
O=C(C[C@@H]1C=C[C@@H](NC(=O)Nc2cc(F)ccc2F)[C@@H](CO)O1)NCc1ccccn1,nt,nt,0
CO[C@@H]1CN(C)C(=O)c2cc(NC(=O)NC(C)C)ccc2OC[C@H](C)N(C(=O)CC2CC2)C[C@H]1C,nt,nt,1
Cc1noc(C)c1NC(=O)Nc1ccc2c(c1)C(=O)N([C@H](C)CO)C[C@H](C)[C@H](CN(C)C(=O)NC(C)C)OCCCC[C@@H](C)O2,nt,nt,0
COCCNC(=O)c1ccccc1NC(=O)c1ccc(OC)c(OC)c1,103,+,nt
Cc1ccc(C(=O)N/C(=C\c2ccc([N+](=O)[O-])cc2)C(=O)NCCc2ccccc2)cc1,71*,i,nt
SMILES,ABCB6 inh MLPCN,Myeloid diff MLP,XiGFP reactiv
Cc1ccc(OCC(=O)c2cc(C)n(-c3cc(C)on3)c2C)c([N+](=O)[O-])n1,98,+,0
O=C(NC1CCCC1)N1CC(=O)N2[C@H](CO)[C@H](c3ccc(-c4ccccc4)cc3)[C@@H]2C1,nt,nt,0
O=C(C[C@H]1CC[C@H](NC(=O)CC2CC2)[C@H](CO)O1)NCc1ccccc1,nt,nt,0
COc1ccc(NC(=O)CCc2nnc3ccc(N4CCC(C)CC4)nn23)cc1,98,?,0
CCc1nn(CC(=O)NCCCN(C)Cc2ccccc2)c(=O)c2cc3sc(C)cc3n12,103,i,0
O=C(NCC[C@H]1CC[C@@H](NC(=O)C2CC2)[C@@H](CO)O1)c1cnccn1,nt,nt,0
CCN1CCc2c(OCC(=O)Nc3cccc(C)c3C)cccc2C1=O,nt,nt,0
C[C@H](CO)N1C[C@H](C)[C@@H](CN(C)S(=O)(=O)c2ccccc2)OCCCC[C@H](C)Oc2ccc(NS(=O)(=O)c3cn(C)cn3)cc2C1=O,nt,nt,0
CC(=O)Nc1sc2c(c1C(c1ccccn1)N1CCCC1)CCCC2 (stereo not given),103,i,0
COc1ccc(C(=O)/C=C/c2ccccc2)c(OC)c1,100,i,nt
